Source: ChEMBL document CHEMBL5257020, “Discovery of a 9-mer Cationic Peptide (LTX-315) as a Potential First in Class Oncolytic Peptide” (J Med Chem, 2016)
Where a SMILES comes first, the peptide text is derived from it. [ ]: non-standard residue; d: D form. ξ: configuration not given here. ξAla(9-anthryl) = NC(Cc1c2ccccc2cc2ccccc12)C(=O)O; Dip = N[C@H](C(=O)O)C(c1ccccc1)c1ccccc1; ξBip = NC(Cc1ccc(-c2ccccc2)cc1)C(=O)O; ξDip = NC(C(=O)O)C(c1ccccc1)c1ccccc1; ξ1Nal = NC(Cc1cccc2ccccc12)C(=O)O; ξ2Nal = NC(Cc1ccc2ccccc2c1)C(=O)O; ξOrn = NCCCC(N)C(=O)O; ξDab = NCCC(N)C(=O)O; ξDap = NCC(N)C(=O)O

What was measured:
[1] = Cytotoxicity against human MRC5 cells assessed as inhibition of cell proliferation incubated for 4 hrs by MTT assay; type: toxicity, cell-based
Procedure, shortened: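 MRC-5 human embryonic lung fibroblasts cultured in MEM with 2 mM L-glutamine and 10% FBS, without antibiotics, at 37 °C in humidified 5% CO2. Cultures were tested for mycoplasma. IC50 from three or more independent measurements, given as mean ± SD.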

[2] = test system: A20; test: Cytotoxicity against mouse A20 lymphoma cells assessed as inhibition of cell proliferation incubated for 4 hrs by MTT assay; type: functional, cell-based; conditions: A20, 4 h
Procedure, shortened: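 Murine A20 cells cultured in RPMI-1640 with 2 mM L-glutamine, 1.5 g/L sodium bicarbonate, 4.5 g/L glucose, 10 mM HEPES, 1.0 mM sodium pyruvate, 0.05 mM 2-mercaptoethanol and 10% FBS, without antibiotics, at 37 °C, 5% CO2. IC50 from three or more independent measurements, given as mean ± SD.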

[3] = Cytotoxicity against mouse AT84 cells assessed as inhibition of cell proliferation incubated for 4 hrs by MTT assay; type: functional, cell-based; conditions: AT84, 4 h
[4] = Stability in pooled and cryopreserved human hepatocytes assessed as intrinsic clearance measured per 10^6 cells at 1 uM measured for 90 mins by LC-MS/MS analysis; type: ADME, cell-based, Hepatocyte; conditions: read-out: CLH
Procedure, shortened: (§1)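 Pooled cryopreserved hepatocytes at 0.5 million cells/mL, incubated at about 37 °C with 1 μM initial peptide. Supernatant after centrifugation analysed by LC–MS/MS (MRM) using a D-Trp7,9,10-substance P internal standard. Peak height was referenced to time zero, and t1/2 = −0.693/slope of ln concentration vs time. Clint = 0.693/t1/2 × Vinc per million cells. Testosterone, midazolam and 4-methylumbelliferone were the positive controls. Duplicates; mean of two experiments.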

[5] = Stability in pooled and cryopreserved rat hepatocytes assessed as intrinsic clearance measured per 10^6 cells at 1 uM measured for 90 mins by LC-MS/MS analysis; type: ADME, cell-based, Hepatocyte; conditions: read-out: CLH; procedure, shortened: as §1
[6] = Stability in pooled and cryopreserved human hepatocytes assessed as half life at 1 uM measured for 90 mins by LC-MS/MS analysis; type: ADME, cell-based, Hepatocyte
Procedure, shortened: (§2)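 Pooled cryopreserved rat or human hepatocytes, 0.5 million cells/mL, ~37 °C, peptide at 1 μM initial. Supernatants analysed by LC–MS/MS with peak height referenced to time zero. t1/2 = −0.693/slope of ln concentration vs time. Duplicate experiments. Testosterone, midazolam and 4-methylumbelliferone served as metabolic-competence controls.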

[7] = Stability in pooled and cryopreserved rat hepatocytes assessed as half life at 1 uM measured for 90 mins by LC-MS/MS analysis; type: ADME, cell-based, Hepatocyte; procedure, shortened: as §2

| Structure (SMILES) | IC50 at 4 h [1] [µM] | IC50 [2] [µM] | IC50 [3] [µM] | hepatocyte CLint at 1 µM [4] [µL/min/1e6 cells] | hepatocyte CLint at 1 µM [5] [µL/min/1e6 cells] | half-life at 1 µM [6] [min] | half-life at 1 µM [7] [min] |
| --- | --- | --- | --- | --- | --- | --- | --- |
| NCCCC[C@H](NC(=O)[C@H](Cc1c[nH]c2ccccc12)NC(=O)[C@H](Cc1c[nH]c2ccccc12)NC(=O)[C@H](CCCCN)NC(=O)[C@H](CCCCN)NC(=O)[C@H](Cc1c[nH]c2ccccc12)NC(=O)[C@H](Cc1c[nH]c2ccccc12)NC(=O)[C@H](CCCCN)NC(=O)[C@@H](N)CCCCN)C(N)=O (H-KKWWKKWWK-NH2) | > 357 | 37.3 | 31 | – | – | – | – |
| NCCCC[C@H](NC(=O)[C@H](Cc1c[nH]c2ccccc12)NC(=O)C(NC(=O)[C@H](CCCCN)NC(=O)[C@H](CCCCN)NC(=O)[C@H](Cc1c[nH]c2ccccc12)NC(=O)[C@H](Cc1c[nH]c2ccccc12)NC(=O)[C@H](CCCCN)NC(=O)[C@@H](N)CCCCN)C(c1ccccc1)c1ccccc1)C(N)=O (stereo not given in full) (H-KKWWKK[ξDip]WK-NH2) | 102 | 12.3 | 25.3 | – | – | – | – |
| NCCCC[C@H](NC(=O)[C@H](Cc1c[nH]c2ccccc12)NC(=O)[C@H](Cc1c[nH]c2ccccc12)NC(=O)[C@H](CCCCN)NC(=O)[C@H](CCCCN)NC(=O)[C@@H](NC(=O)[C@H](Cc1c[nH]c2ccccc12)NC(=O)[C@H](CCCCN)NC(=O)[C@@H](N)CCCCN)C(c1ccccc1)c1ccccc1)C(N)=O (H-KKW[Dip]KKWWK-NH2) | > 347 | 134 | 113 | – | – | – | – |
| NCCCC[C@H](NC(=O)[C@H](Cc1c[nH]c2ccccc12)NC(=O)[C@H](Cc1c[nH]c2ccccc12)NC(=O)[C@H](CCCCN)NC(=O)[C@H](CCCCN)NC(=O)C(Cc1cccc2ccccc12)NC(=O)[C@H](Cc1c[nH]c2ccccc12)NC(=O)[C@H](CCCCN)NC(=O)[C@@H](N)CCCCN)C(N)=O (stereo not given in full) (H-KKW[ξ1Nal]KKWWK-NH2) | 238 | 24 | 26.3 | – | – | – | – |
| NCCCC[C@H](NC(=O)[C@H](Cc1c[nH]c2ccccc12)NC(=O)[C@H](Cc1c[nH]c2ccccc12)NC(=O)[C@H](CCCCN)NC(=O)[C@H](CCCCN)NC(=O)C(Cc1ccc2ccccc2c1)NC(=O)[C@H](Cc1c[nH]c2ccccc12)NC(=O)[C@H](CCCCN)NC(=O)[C@@H](N)CCCCN)C(N)=O (stereo not given in full) (H-KKW[ξ2Nal]KKWWK-NH2) | 257 | 26 | 29.3 | – | – | – | – |
| NCCCC[C@H](NC(=O)[C@H](Cc1c[nH]c2ccccc12)NC(=O)[C@H](Cc1c[nH]c2ccccc12)NC(=O)[C@H](CCCCN)NC(=O)[C@H](CCCCN)NC(=O)C(Cc1c2ccccc2cc2ccccc12)NC(=O)[C@H](Cc1c[nH]c2ccccc12)NC(=O)[C@H](CCCCN)NC(=O)[C@@H](N)CCCCN)C(N)=O (stereo not given in full) (H-KKW[ξAla(9-anthryl)]KKWWK-NH2) | 40 | 9.3 | 11 | – | – | – | – |
| NCCCC[C@H](NC(=O)[C@H](Cc1c[nH]c2ccccc12)NC(=O)[C@H](Cc1c[nH]c2ccccc12)NC(=O)[C@H](CCCCN)NC(=O)[C@H](CCCCN)NC(=O)C(Cc1ccc(-c2ccccc2)cc1)NC(=O)[C@H](Cc1c[nH]c2ccccc12)NC(=O)[C@H](CCCCN)NC(=O)[C@@H](N)CCCCN)C(N)=O (stereo not given in full) (H-KKW[ξBip]KKWWK-NH2) | 174 | 18.7 | 27.3 | – | – | – | – |
| NCCCC[C@H](NC(=O)[C@H](Cc1c[nH]c2ccccc12)NC(=O)[C@H](Cc1c[nH]c2ccccc12)NC(=O)[C@H](CCCCN)NC(=O)[C@H](CCCCN)NC(=O)C(NC(=O)[C@H](Cc1c[nH]c2ccccc12)NC(=O)[C@H](CCCCN)NC(=O)[C@@H](N)CCCCN)C(c1ccccc1)c1ccccc1)C(N)=O (stereo not given in full) (H-KKW[ξDip]KKWWK-NH2) | 287 | 25.7 | 24.7 | – | – | – | – |
| NCCCC[C@H](NC(=O)C(NC(=O)[C@H](Cc1c[nH]c2ccccc12)NC(=O)[C@H](CCCCN)NC(=O)[C@H](CCCCN)NC(=O)C(NC(=O)[C@H](Cc1c[nH]c2ccccc12)NC(=O)[C@H](CCCCN)NC(=O)[C@@H](N)CCCCN)C(c1ccccc1)c1ccccc1)C(c1ccccc1)c1ccccc1)C(N)=O (stereo not given in full) (H-KKW[ξDip]KKW[ξDip]K-NH2) | 80 | 12 | 15 | – | – | – | – |
| NCCCC[C@H](NC(=O)[C@H](Cc1c[nH]c2ccccc12)NC(=O)[C@H](Cc1c[nH]c2ccccc12)NC(=O)[C@H](CCCCN)NC(=O)[C@H](CCCCN)NC(=O)[C@H](Cc1c[nH]c2ccccc12)NC(=O)C(NC(=O)[C@H](CCCCN)NC(=O)[C@@H](N)CCCCN)C(c1ccccc1)c1ccccc1)C(N)=O (stereo not given in full) (H-KK[ξDip]WKKWWK-NH2) | 488 | 51.7 | 36.7 | – | – | – | – |
| NCCCC[C@H](NC(=O)C(NC(=O)[C@H](Cc1c[nH]c2ccccc12)NC(=O)[C@H](CCCCN)NC(=O)[C@H](CCCCN)NC(=O)[C@H](Cc1c[nH]c2ccccc12)NC(=O)[C@H](Cc1c[nH]c2ccccc12)NC(=O)[C@@H](N)CCCCN)C(c1ccccc1)c1ccccc1)C(N)=O (stereo not given in full) (H-KWWKKW[ξDip]K-NH2) | 43.9 | 13.5 | – | – | – | – | – |
| NCCCC[C@H](NC(=O)C(NC(=O)[C@H](Cc1c[nH]c2ccccc12)NC(=O)[C@H](CCCCN)NC(=O)[C@H](CCCCN)NC(=O)[C@@H](N)Cc1c[nH]c2ccccc12)C(c1ccccc1)c1ccccc1)C(N)=O (stereo not given in full) (H-WKKW[ξDip]K-NH2) | 460 | 247 | – | – | – | – | – |
| NCCCC[C@H](NC(=O)C(NC(=O)[C@H](Cc1c[nH]c2ccccc12)NC(=O)[C@H](CCCCN)NC(=O)[C@H](CCCCN)NC(=O)[C@H](Cc1c[nH]c2ccccc12)NC(=O)[C@@H](N)Cc1c[nH]c2ccccc12)C(c1ccccc1)c1ccccc1)C(N)=O (stereo not given in full) (H-WWKKW[ξDip]K-NH2) | 53.2 | 20.3 | – | – | – | – | – |
| NCCC(N)C(=O)NC(CCN)C(=O)N[C@@H](Cc1c[nH]c2ccccc12)C(=O)NC(C(=O)NC(CCN)C(=O)NC(CCN)C(=O)N[C@@H](Cc1c[nH]c2ccccc12)C(=O)N[C@@H](Cc1c[nH]c2ccccc12)C(=O)NC(CCN)C(N)=O)C(c1ccccc1)c1ccccc1 (stereo not given in full) (H-[ξDab][ξDab]W[ξDip][ξDab][ξDab]WW[ξDab]-NH2) | 97.7 | 8.3 | 14.3 | – | – | – | – |
| NCC(N)C(=O)NC(CN)C(=O)N[C@@H](Cc1c[nH]c2ccccc12)C(=O)NC(C(=O)NC(CN)C(=O)NC(CN)C(=O)N[C@@H](Cc1c[nH]c2ccccc12)C(=O)N[C@@H](Cc1c[nH]c2ccccc12)C(=O)NC(CN)C(N)=O)C(c1ccccc1)c1ccccc1 (stereo not given in full) (H-[ξDap][ξDap]W[ξDip][ξDap][ξDap]WW[ξDap]-NH2) | 516 | 67.7 | 154 | – | – | – | – |
| NCCCC(N)C(=O)NC(CCCN)C(=O)N[C@@H](Cc1c[nH]c2ccccc12)C(=O)NC(C(=O)NC(CCCN)C(=O)NC(CCCN)C(=O)N[C@@H](Cc1c[nH]c2ccccc12)C(=O)N[C@@H](Cc1c[nH]c2ccccc12)C(=O)NC(CCCN)C(N)=O)C(c1ccccc1)c1ccccc1 (stereo not given in full) (H-[ξOrn][ξOrn]W[ξDip][ξOrn][ξOrn]WW[ξOrn]-NH2) | 323 | 21.7 | 23 | – | – | – | – |
| Cc1cc(=O)oc2cc(O)ccc12 [HYMECROMONE] | – | – | – | 127 | 373 | 11 | 4 |
| Cc1ncc2n1-c1ccc(Cl)cc1C(c1ccccc1F)=NC2 [MIDAZOLAM] | – | – | – | < 7 | 51 | > 200 | 27 |
| C[C@]12CC[C@H]3[C@@H](CCC4=CC(=O)CC[C@@]43C)[C@@H]1CC[C@@H]2O [TESTOSTERONE] | – | – | – | 333 | 811 | – | – |
